Measured values: ChEMBL document CHEMBL4130604, “Germacrane-Type Sesquiterpenoids with Antiproliferative Activities from Eupatorium chinense” (J Nat Prod, 2018)

Columns and labels:
Format in all cases: functional, cell-based
Ca-Ski = experiment: Antiproliferative activity against human CaSki cells after 48 hrs by MTT assay
Summary of the method: (§1)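 Cytotoxicity was read by MTT method on human Caski cervical, MDA-MB-231 breast, CNE2 nasopharyngeal and HepG2 hepatocellular carcinoma lines. Mitomycin C served as positive control, and medium containing 0.1% DMSO was the negative control. IC50 values are reported in μM. Other details follow an earlier protocol.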

HepG2 = experiment: Antiproliferative activity against human HepG2 cells after 48 hrs by MTT assay; conditions: HepG2, 48 h; summary of the method: as §1
MDA-MB-231 = experiment: Antiproliferative activity against human MDA-MB-231 cells after 48 hrs by MTT assay; conditions: MDA-MB-231, 48 h; summary of the method: as §1
CNE-2 = experiment: Antiproliferative activity against human CNE2 cells after 48 hrs by MTT assay; conditions: CNE-2, 48 h; summary of the method: as §1

Question: How did the IC50 (Ca-Ski) turn out when `C=C1C(=O)O[C@@H]2/C=C(/CO)[C@@H](OC(C)=O)C/C=C(\C)C[C@@H](OC(=O)/C(=C\C)CO)[C@@H]12` was run?
Answer: > 10 µM

Question: What about the IC50 (HepG2) of the same molecule?
Answer: 7.6 µM

Question: And the IC50 (MDA-MB-231)?
Answer: > 10 µM

Question: And the IC50 (CNE-2)?
Answer: > 10 µM

Question: With `C=C1C(=O)O[C@@H]2/C=C(/C)[C@@H](OC(C)=O)C/C=C(\C)C[C@@H](OC(=O)/C(=C\C)CO)[C@@H]12` as the molecule, how does the IC50 (Ca-Ski) read?
Answer: > 10 µM

Question: What about the IC50 (HepG2) of the same molecule?
Answer: 3.6 µM

Question: And the IC50 (MDA-MB-231)?
Answer: 0.8 µM

Question: What about the IC50 (CNE-2) of the same molecule?
Answer: > 10 µM

Question: What does the source list for `C=C1C(=O)O[C@@H]2/C=C(/C)[C@@H](OC(C)=O)C[C@@H](O)C(=C)C[C@@H](OC(=O)/C(=C\C)CO)[C@@H]12`?
Answer: IC50 (Ca-Ski): > 10 µM; IC50 (HepG2): > 10 µM; IC50 (MDA-MB-231): > 10 µM; IC50 (CNE-2): > 10 µM

Question: Which results are given for `C=C1C(=O)O[C@@H]2/C=C(/C)[C@@H](OC(C)=O)[C@H](O)/C=C(\C)C[C@@H](OC(=O)/C(=C\C)CO)[C@@H]12`?
Answer: IC50 (Ca-Ski): > 10 µM; IC50 (HepG2): > 10 µM; IC50 (MDA-MB-231): > 10 µM; IC50 (CNE-2): > 10 µM

Question: How did the IC50 (Ca-Ski) turn out when `C=C1C(=O)O[C@@H]2/C=C(/CO)[C@@H](OC(C)=O)C/C=C(\C)C[C@@H](OC(=O)/C(C)=C/C)[C@@H]12` was run?
Answer: > 10 µM

Question: What about the IC50 (HepG2) of the same molecule?
Answer: > 10 µM

Question: And the IC50 (MDA-MB-231)?
Answer: > 10 µM

Question: What about the IC50 (CNE-2) of the same molecule?
Answer: > 10 µM

Question: Which IC50 (Ca-Ski) does the source give for `C=C1C(=O)O[C@@H]2/C=C(/C)[C@H](OC(C)=O)C/C=C(\C)C[C@@H](OC(=O)/C(=C\C)CO)[C@@H]12` here?
Answer: > 10 µM

Question: And the IC50 (HepG2)?
Answer: 6.3 µM

Question: What about the IC50 (MDA-MB-231) of the same molecule?
Answer: 3.3 µM

Question: And the IC50 (CNE-2)?
Answer: > 10 µM

Question: With `C=C1C(=O)O[C@@H]2/C=C(/C)[C@@H](OC(C)=O)[C@H](OC(C)=O)/C=C(\C)C[C@@H](OC(=O)/C(=C\C)CO)[C@@H]12` as the molecule, how does the IC50 (Ca-Ski) read?
Answer: > 10 µM

Question: And the IC50 (HepG2)?
Answer: > 10 µM

Question: And the IC50 (MDA-MB-231)?
Answer: > 10 µM

Question: What about the IC50 (CNE-2) of the same molecule?
Answer: > 10 µM

Question: How did the IC50 (Ca-Ski) turn out when `C=C1C(=O)O[C@@H]2/C=C(/COC(C)=O)[C@@H](OC(C)=O)C/C=C(\C)C[C@@H](OC(=O)/C(C)=C/CO)[C@@H]12` was run?
Answer: > 10 µM

Question: And the IC50 (HepG2)?
Answer: > 10 µM

Question: What about the IC50 (MDA-MB-231) of the same molecule?
Answer: > 10 µM

Question: What about the IC50 (CNE-2) of the same molecule?
Answer: > 10 µM

Question: Which IC50 (Ca-Ski) does the source give for `C=C1C(=O)O[C@@H]2/C=C(/CO)[C@@H](OC(C)=O)C[C@@H](O)C(=C)C[C@@H](OC(=O)/C(=C\C)CO)[C@@H]12` here?
Answer: > 10 µM

Question: And the IC50 (HepG2)?
Answer: > 10 µM

Question: And the IC50 (MDA-MB-231)?
Answer: > 10 µM

Question: And the IC50 (CNE-2)?
Answer: > 10 µM

Question: For `CO[C@@]12[C@H](COC(N)=O)C3=C(C(=O)C(C)=C(N)C3=O)N1C[C@@H]1N[C@@H]12` [MITOMYCIN], which IC50 (Ca-Ski) is on record?
Answer: > 10 µM

Question: And the IC50 (HepG2)?
Answer: > 10 µM

Question: What about the IC50 (MDA-MB-231) of the same molecule?
Answer: 4.4 µM

Question: And the IC50 (CNE-2)?
Answer: > 10 µM
